The text below walks through data of ChEMBL document CHEMBL5247600, “Rational design of metabolically stable HDAC inhibitors: An overhaul of trifluoromethyl ketones” (Eur J Med Chem, 2022).

The structures appear in SMILES notation. Calls of active or inactive are those of the source. No cut-off for these calls is given here.

A short description of data set [1]: Metabolic stability in human Liver S9 fraction assessed as disappearance of compound and measured after 2 hrs by LC-ESI-MS analysis. To be noted: s9, 2 h. Format: ADME, subcellular. In short, it runs like this:
(§1)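 Human liver S9 fraction assay. Substrate 0.02 mM, 0.1 M buffer and 1 mM NADPH preincubated 10 min at 37 °C, then S9 (0.5 mg) added in 1 mL total; run in duplicate. Aliquots taken every 15 min or at 1 h and 2 h, residue taken up in methanol, diluted 1:1 with water and analysed by LC-ESI-MS tracking M+1 ions.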

In data set [2] the test system is HCT-116. Briefly: Anticancer activity against human HCT-116 cells assessed as cell growth inhibition incubated for 3 days by methylene blue staining based colorimetric assay. Format: functional. To be noted: HCT-116, 72 h.
Data set [3] relates to Panel NCI-60 (60 carcinoma cell lines). In words: Anticancer activity against human Panel NCI-60 (60 carcinoma cell lines) cells assessed as total cell growth inhibition incubated for 3 days by methylene blue staining based colorimetric assay relative to control. Format: functional. To be noted: 72 h, time 3 day. In a few lines:
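NCI-60 five-dose screen at five concentrations. […] TGI is the concentration giving total growth inhibition.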

Data set [4] shares this test system. In words: Anticancer activity against human Panel NCI-60 (60 carcinoma cell lines) cells assessed as cell growth inhibition at 10 uM incubated for 3 days by methylene blue staining based colorimetric assay relative to control. Format: functional. Details: scale not given: the % may be the effect or the level left. To be noted: time 3 day. In a few lines: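 NCI-60 one-dose screen at a single concentration of 10 μM. Read-out is mean growth percentage across the panel; positive values denote cytostatic activity and negative values cytotoxicity.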

For data set [5] the test system is unchanged. Briefly: Anticancer activity against human Panel NCI-60 (60 carcinoma cell lines) cells assessed as cell growth inhibition incubated for 3 days by methylene blue staining based colorimetric assay relative to control. The format is functional. As to conditions: 72 h, time 3 day. In short, it runs like this: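 NCI-60 five-dose screen at five concentrations. TGI is the concentration giving total growth inhibition.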

A short description of data set [6]: Metabolic stability in human Liver S9 fraction assessed as metabolite TFMA 90 formation and measured for 30 mins by LC-ESI-MS analysis. As to conditions: s9, 0.5 h. Format: ADME, subcellular. In a few lines: as §1
A short description of data set [7]: Metabolic stability in human Liver S9 fraction assessed as disappearance of compound and measured after 15 mins by LC-ESI-MS analysis. Format: ADME, subcellular. In short, it runs like this:
as §1

The test system of data set [8] is HeLa. In words: cells. Format: functional, cell-based. To be noted: Homo sapiens, 72 h.
The test system of data set [9] is U2OS. In words: Anticancer activity against human U2OS cells assessed as cell growth inhibition incubated for 3 days by methylene blue staining based colorimetric assay. As to conditions: 72 h. Format: functional. In short, it runs like this:
(§2)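 Cells kept in DMEM with 10% calf or fetal bovine serum plus penicillin/streptomycin (1000 U/ml each) at 37 °C, 5% CO2. Seeded at 5000/well (n = 3), treated next day, then after 3 days fixed/stained 30 min at room temperature with methylene blue saturated in 50% ethanol.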

Data set [10] relates to HT-1080. In words: Anticancer activity against human HT-1080 cells assessed as cell growth inhibition incubated for 3 days by methylene blue staining based colorimetric assay. Format: functional. As to conditions: HT-1080, 72 h. In a few lines: as §2
Data set [11] concerns NCI-H522. In words: cells. To be noted: Homo sapiens, NCI-H522, 72 h. The format is functional, cell-based.
The test system of data set [12] is MDA-MB-468. Briefly: cells. Format: functional, cell-based. As to conditions: Homo sapiens, MDA-MB-468, 72 h.
Data set [13] deals with MDA-MB-231. In words: Anticancer activity against human MDA-MB-231 cells assessed as cell growth inhibition incubated for 3 days by methylene blue staining based colorimetric assay. The format is functional. As to conditions: MDA-MB-231, 72 h. In short, it runs like this: as §2
In data set [14] the test system is HCT-116. In words: Induction of apoptosis in human HCT116 cells assessed as increase in cleaved PARP1 level at 5 to 10 uM incubated for 24 hrs by Western blot analysis. The format is functional, cell-based. To be noted: dose 5-10 µM. In a few lines:
(§3)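 HCT116 cells treated 24 h at the indicated concentrations. Lysates normalized by BCA, run on 12.5% SDS-PAGE and transferred to PVDF. Blocked 1 h in 5% milk/PBST, primary antibody against cleaved PARP overnight at 4 °C, then HRP secondary 1:10 000 and ECL detection.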

The subject of data set [15] is HCT-116. In words: Induction of apoptosis in human HCT116 cells assessed as increase in cleaved PARP1 level at 4 to 8 uM incubated for 24 hrs by Western blot analysis. Format: functional, cell-based. To be noted: dose 4-8 µM. In a few lines:
as §3

In data set [16] the test system is HCT-116. Briefly: Anticancer activity against human HCT-116 cells assessed as cell survival rate at 30 uM incubated for 3 days by methylene blue staining based colorimetric assay. The format is functional. To be noted: time 3 day. In a few lines: as §2
Data set [17] deals with NCI-H522. In words: Anticancer activity against human NCI-H522 cells assessed as cell survival rate incubated for 3 days by methylene blue staining based colorimetric assay. As to conditions: NCI-H522, 72 h. The format is functional. In short, it runs like this: as §2
The nature of data set [18]: Cytotoxicity against human RPE cells assessed as cell survival rate incubated for 3 days by methylene blue staining based colorimetric assay. The format is toxicity. In a few lines: as §2
The nature of data set [19]: Cytotoxicity against human RPE cells assessed as cell survival rate at 30 uM incubated for 3 days by methylene blue staining based colorimetric assay. As to conditions: time 3 day, read-out: Activity. The format is toxicity. In short, it runs like this:
as §2

In data set [20] the test system is NCI-H522. Briefly: Anticancer activity against human NCI-H522 cells assessed as cell survival rate at 30 uM incubated for 3 days by methylene blue staining based colorimetric assay. The format is functional. As to conditions: time 3 day. In short, it runs like this:
as §2

Data set [21] can be described thus: Cytotoxicity against human WI-38 cells assessed as cell survival rate incubated for 3 days by methylene blue staining based colorimetric assay. Format: toxicity. In a few lines:
as §2

Data set [22] can be described thus: Cytotoxicity against human WI-38 cells assessed as cell survival rate at 30 uM incubated for 3 days by methylene blue staining based colorimetric assay. The format is toxicity. As to conditions: time 3 day, read-out: Activity. In short, it runs like this: as §2
In data set [23] the test system is HCT-116. In words: Anticancer activity against human HCT-116 cells assessed as cell survival rate incubated for 3 days by methylene blue staining based colorimetric assay. Format: functional. To be noted: HCT-116, 72 h. In a few lines: as §2

As for `O=C(CCCCCCNC(=O)C(O)(O)C(F)(F)F)Nc1nccs1`, in [1], the Stability result is reported as “Stable”. Further, the IC50 in data set [2] was determined as 10.8 µM.
As for `COc1ccc(-c2cnc(NC(=O)CCCCCCNC(=O)C(O)(O)C(F)(F)F)s2)cc1`, the TGI in [3] worked out at 8.51 µM.
Turning to `COc1ccc(OC)c(NC(=O)CCCCCCNC(=O)C(O)(O)C(F)(F)F)c1`, the IC50 in data set [2] turned out to be 3.87 µM. Further, the Activity in data set [4] worked out at 35%.
In the case of `O=C(CCCCCCNC(=O)C(O)(O)C(F)(F)F)Nc1ccc(Cl)cc1`, in data set [3], the TGI is 26.9 µM. Moreover, in data set [5], the GI50 is 5.13 µM. The half-maximal inhibitory concentration (IC50) in data set [2] was 4.23 µM. In addition, the Activity in data set [4] turned out to be 15.99%.
For the molecule `O=C(CCCCCCNC(=O)C(O)(O)C(F)(F)F)Nc1ncc(-c2ccccc2)s1`, in [4], the Activity is reported as -10.06%.
As to `O=C(CCCCCCNC(=O)C(O)(O)C(F)(F)F)Nc1ccc(Br)cc1`, the TGI in data set [3] is 20.9 µM. In data set [5], the GI50 was found to be 3.16 µM. Further, the Activity in [4] turned out to be 2.58%.
As for `O=C(CCCCCCC(=O)C(F)(F)F)Nc1ccccc1`, in data set [2], the half-maximal inhibitory concentration (IC50) turned out to be 10.1 µM. Also, the Stability entry in data set [6] and in data set [7] was “Unstable” each time.
As to `O=C(CCCCCCNC(=O)C(O)(O)C(F)(F)F)Nc1nc2ccccc2s1`, the TGI in data set [3] is 21.4 µM. The 50% inhibitory concentration (IC50) in data set [8] was 1520 nM; in data set [2] it was 2.37 µM; in [9], 1410 nM; in data set [10], 2650 nM; in data set [11], 2.86 µM; in [12] it was 1310 nM. Further, in data set [13], the IC50 came to 1830 nM. Besides, the concentration for 50% growth inhibition (GI50) in data set [5] is 3.39 µM. For the same molecule, the Activity in [4] is reported as -2.45%.
With `O=C(CCCCCCNC(=O)C(O)(O)C(F)(F)F)Nc1ncc(-c2ccc(Br)cc2)s1`, the TGI in data set [3] was 11.4 µM. For the same molecule, in data set [14], the outcome was Active. Moreover, the Activity in [4] is -11.47%.
In the case of `O=C(CCCCCCC(=O)Nc1ccccc1)NO` [VORINOSTAT], the half-maximal inhibitory concentration (IC50) in data set [10] was determined as 3560 nM.
`O=C(CCCCCCNC(=O)C(O)C(F)(F)F)Nc1nccs1` (centres undefined): the Stability result in data set [1] is listed as “Stable”. For the same molecule, the IC50 in [2] is above 40 µM.
As for `COc1ccc2sc(NC(=O)CCCCCCNC(=O)C(O)(O)C(F)(F)F)nc2c1`, the concentration for total growth inhibition (TGI) in data set [3] came out at 12.3 µM. In addition, the GI50 in data set [5] was 1.23 µM. In addition, the half-maximal inhibitory concentration (IC50) in data set [2] was determined as 2.18 µM; in data set [9] it was 3290 nM; in data set [10], 2280 nM; in [11], 3.23 µM; in data set [12], 3650 nM; in data set [13] it was 810 nM. Also, the outcome in [15] was Active. In data set [4], the Activity is listed as -4.91%.
For the molecule `COc1ccc(NC(=O)CCCCCCNC(=O)C(O)(O)C(F)(F)F)cc1`, the Activity in data set [16] worked out at 10%; in data set [20], 20%; in data set [4], 37.09%. Besides, the half-inhibitory concentration (IC50) in [17] was found to be 8.05 µM; in data set [2] it was 4.52 µM; in data set [23], 3.13 µM. The half-inhibitory concentration (IC50) at 3 days in data set [18] and in [21] was above 30 µM each time. Besides, the viability at 72 h, 30 µM in data set [19] is above 50%; in [22], above 80%.
`O=C(CCCCCCNC(=O)C(O)(O)C(F)(F)F)Nc1ccc(-c2ccccc2)cc1`: in data set [3], the concentration for total growth inhibition (TGI) is 15.1 µM. The Activity in [4] was determined as 2.1%.
`COc1cccc(NC(=O)CCCCCCNC(=O)C(O)(O)C(F)(F)F)c1`: the IC50 in data set [2] stood at 6.11 µM.
`O=C(CCCCCCNC(=O)C(O)(O)C(F)(F)F)Nc1ccccc1`: the IC50 in data set [2] is 9.14 µM.
With `O=C(CCCCCCNC(=O)C(O)(O)C(F)(F)F)Nc1ccc(S(F)(F)(F)(F)F)cc1`, the 50% inhibitory concentration (IC50) in [2] stood at 9.11 µM.
Same read-out and setting: for `C/C(=N\O)C(=O)NCCCCCC(=O)Nc1ccccc1` the value was above 100 µM; for `NC(=O)C(=O)NCCCCCC(=O)Nc1ccccc1`, above 100 µM.
